Laboratory results published in ChEMBL document CHEMBL1152389, “A novel and efficient synthesis of highly oxidized lignans by a methyltrioxorhenium/hydrogen peroxide catalytic system. Studies on their apoptogenic and antioxidant activity” (Bioorg Med Chem, 2009).
Calls of active or inactive are those of the source. No cut-off for these calls is given here.

What was measured:
Type in all cases: functional, cell-based
BL-41 = assay: Induction of apoptosis in human EBV deficient BL41 cells assessed as condensed and fragmented nuclei at 25 to 100 uM after 18 hrs by epifluorescent microscopy
Outline: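 BL41 (EBV-negative Burkitt lymphoma) cells in RPMI with 4 mM L-glutamine, 10% FCS at 37 °C, 5% CO2. Seeded at 3 × 10^5 cells/mL and exposed 18 h to compounds in DMSO (≤0.5% v/v). Cells fixed in 4% p-formaldehyde, stained with DAPI 0.2 µg/mL. At least 500 cells in random fields scored by epifluorescence for condensed/fragmented nuclei.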

E2R [1] = assay: Induction of apoptosis in human E2R cells expressing EBV assessed as condensed and fragmented nuclei at 25 to 100 uM after 18 hrs by epifluorescent microscopy
Outline: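 BL41-derived E2R cells (EBV-positive, apoptosis-resistant) grown in RPMI with 4 mM L-glutamine and 10% FCS at 37 °C, 5% CO2. Seeded at 3 × 10^5 cells/mL and exposed to compounds in DMSO (≤0.5% v/v) for 18 h. Cells fixed in 4% p-formaldehyde and stained with DAPI (0.2 µg/mL). Condensed/fragmented nuclei scored in ≥500 cells from random fields by epifluorescence microscopy.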

E2R [2] = assay: Antioxidant activity in human E2R cells assessed as intracellular peroxide level at 25 to 100 uM after 1 hr by flow cytometry in presence of DCFH-DA
Outline: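 E2R cells (EBV-positive, apoptosis-resistant isogenic Burkitt line) in RPMI with 4 mM L-glutamine, 10% FCS, 37 °C, 5% CO2. Compounds in DMSO (0.2%) for 1 h in RPMI, then 10 µM DCFH-DA for 20 min at 37 °C. Flow cytometry, excitation 488 nm, emission 533 nm (FL-1), 10,000 events per sample.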

COc1cc([C@H]2c3cc(O)c(OC)cc3C[C@H]3C(=O)OC[C@H]23)ccc1O
Activity (BL-41): inactive | Activity (E2R [1]): inactive | Activity (E2R [2]): Active

COc1cc(/C=C2\C(=O)OC[C@@H]2C(=O)c2ccc(O)c(OC)c2)ccc1O
Activity (E2R [1]): Active

COc1cc([C@H]2c3cc(O)c(OC)cc3C[C@@H](CO)[C@@H]2CO)ccc1O
Activity (BL-41): inactive | Activity (E2R [1]): inactive

COc1cc(C[C@H]2C(=O)OC[C@@H]2Cc2ccc(O)c(O)c2)ccc1O
Activity (E2R [2]): Active

COc1cc([C@H]2c3cc(O)c(OC)cc3C[C@H]3COC[C@@H]32)ccc1O
Activity (BL-41): Active | Activity (E2R [1]): Active | Activity (E2R [2]): inactive

COc1cc(C[C@H]2C(=O)OC[C@@H]2[C@H](O)c2ccc(O)c(OC)c2)ccc1O
Activity (BL-41): inactive | Activity (E2R [1]): inactive

COc1cc(C[C@H]2COC(=O)[C@@H]2C(O)c2ccc(O)c(OC)c2)ccc1O (stereo partly specified)
Activity (BL-41): inactive | Activity (E2R [1]): inactive

COc1cc(C(=O)[C@H]2COC(=O)[C@@H]2C(O)c2ccc(O)c(OC)c2)ccc1O (stereo partly specified)
Activity (E2R [1]): Active

COc1cc(C[C@H]2CO[C@H](c3ccc(O)c(OC)c3)[C@H]2CO)ccc1O
Activity (BL-41): inactive | Activity (E2R [1]): inactive

COc1cc(C[C@H]2COC(=O)[C@@H]2Cc2ccc(O)c(OC)c2)ccc1O
Activity (BL-41): Active | Activity (E2R [1]): Active | Activity (E2R [2]): Active

COc1cc2c(cc1O)[C@H](c1ccc(O)c(O)c1)[C@H]1COC[C@@H]1C2
Activity (E2R [2]): inactive
